The nature of experiment [1]: inhibitors of TNFa-induced NFkB p65 translocation, primary screen, imaging, HUVEC, MLSMR starter and 10KST1 sets (AID 438;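 active = inhibition above 20% together with a positive visual image hit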;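 also: compound added about 3h40 before a 20 min TNFalpha stimulation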;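 as to inhibition: signal is the nuclear over cytoplasmic p65 intensity ratio per well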). Particulars: HUVEC TNFa-induced p65 nuclear translocation; cell count: measured here: nuclei count (cytotoxicity indicator), at 2.08 µM; inhibition: at 2 µM, stronger effect = higher value, 0% TNFa-plus-vehicle, 100% no-TNFa wells.
Experiment [2] in a line: inhibitors of E-selectin induction by TNFa, primary screen, imaging, HUVEC, immunofluorescence, MLSMR starter and 10KST1 sets (AID 487;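 active = visually confirmed hit in the image check and inhibition above 20%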;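 as to inhibition: signal is fraction of cell area covered by stained E-selectin grains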;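 as to nuclei count: 100% = median nuclei count of all wells on the same plate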). The note with it: HUVEC TNFalpha-induced E-selectin immunofluorescence imaging, at 2 µM; inhibition: stronger effect = higher value; nuclei count: measured here: cell number, toxicity.
The nature of experiment [3]: DUSP6 inhibitors restoring Erk phosphorylation by chemical complementation, primary imaging in DUSP6-transfected HeLa (AID 609;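 active = compounds giving at least 50% inhibition in the cell-based MKP-3 phosphatase rescue imaging test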;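 as to inhibition: phospho-Erk level distribution per well compared with pooled transfected vehicle control wells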). Particulars: HeLa MKP-3 transfected, phospho-Erk imaging KS statistic, at 10 µM, cells stimulated with TPA for 15 min.
In experiment [4] the target is Dual specificity protein phosphatase 6 (Homo sapiens) (UniProt Q16828). Described as above. Particulars: HeLa MKP-3 transfected, phospho-Erk imaging KS statistic; at 10 µM; stronger effect = higher value; cells stimulated with TPA for 15 min.
The target of experiment [5] is Voltage-gated potassium channel subunit beta-2 (Rattus norvegicus) (UniProt P62483). Description: KvBeta enzyme negative modulators, primary screen, biochemical, NADPH fluorescence (AID 622;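 active = fluorescence slope higher than the sample average by over 3 SD, cut at about -0.22 in these data, passing the limit was not always enough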;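 also: slope of raw intensity against log time taken from 70 to 1610 s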). Particulars: recombinant KvBeta, 4-cyanobenzaldehyde reduction, at 10 µM, stronger effect = higher value.
Experiment [6] shares this target. The experiment in a line: KvBeta positive modulators, primary screen, biochemical, NADPH fluorescence (AID 623;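 active = NADPH fluorescence slope more negative than the mean of all samples by about 3 SD, 99.7% confidence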;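 also: fluorescence intensity change per second fitted from 20 to 320 s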). The note with it: Recombinant KvBeta, NADPH fluorescence decrease slope, 10 min; at 10 µM; stronger effect = lower value.
Experiment [7] concerns the target Muscarinic acetylcholine receptor M4 (Homo sapiens) (UniProt P08173). Description: compounds altering M4/GIRK thallium flux, either direction, primary screen, M4 allosteric agonist project, cell-based, HEK293 M4/GIRK, BTC-AM (AID 625).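 Also: thallium influx through GIRK channels coupled to M4 in HEK293 cells with BTC-AM dye.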 Particulars: at 10 µM, actives lie on both sides. The method in brief: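 assay system = HEK293 cells with M4 receptor and GIRK channels | medium = pH 7.3 thallium assay buffer | doses = 10 µM final, single point | timing = cells overnight at 37 °C, BTC-AM loading 1 h, reads 2 min total | signal = BTC-AM fluorescence, 1 Hz kinetic reads | read-out = post-addition slope, 15–24 s, of baseline-normalized fluorescence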

Experiment [8] is described as follows: inhibitors of larval lipid processing in zebrafish, primary screen, whole organism, PED6 fluorescence, gall bladder and intestine (AID 686;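 active = a full or partial loss of lipid-probe fluorescence in the fish gall bladder, intestine or both, judged by eye; inactive = no fluorescence loss, or compound toxic to the fish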;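 also: larvae 5 to 7 days old with five fish per well; signal comes from phospholipase A2 cleavage of quenched PED6 carried via bile; overnight exposure to compound and PED6 before scoring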). Particulars: Zebrafish larvae PED6 lipid processing, fluorescence scoring; screened at 20 µM (by protocol). The method, boiled down:
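Also added: quenched phospholipase substrate PED6, 100 nM final, ingested by larvae; System: zebrafish larvae, 5-7 d; Quantity: 5 larvae per well; Compound: 20 µM single dose; Schedule: overnight compound and PED6 incubation; Read-out: visual per-well fluorescence inhibition score; Measured by: By-eye fluorescence microscopy; Medium: E3.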

A short description of experiment [9]: inhibitors of Chlamydomonas gravitaxis, primary screen, whole organism, Chlamydomonas reinhardtii, WT vs cilia-less mutant, absorbance, 96-well (AID 463189;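 active = inhibition at or above 50% relative to wild type and mutant plate controls; inactive = inhibition below 50%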;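 also: 0% = wild type cc124 cells in DMSO and 100% = ciliumless bld1 mutant cells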). The note with it: OD600 absorbance, 2 days, at 10 µM, stronger effect = higher value.
Setting [10] is: measured here: cell density z-score.
Setting [11] is: measured here: nuclear c-Myc green intensity z-score.
[12] abbreviates: measured here: nuclear pErk red intensity z-score, stronger effect = higher value.

Calls of active or inactive are those of the source.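 The calls were made as follows, unless noted: active = fluorescence slope after compound addition differing from the mean of all tested samples at 99.7% confidence, mostly higher but some lower; inactive = the rest.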

The term inhibition denotes the relative decrease from the control value, in per cent.

Sequence of Voltage-gated potassium channel subunit beta-2 (Rattus norvegicus) (P62483 whole entry, looked up): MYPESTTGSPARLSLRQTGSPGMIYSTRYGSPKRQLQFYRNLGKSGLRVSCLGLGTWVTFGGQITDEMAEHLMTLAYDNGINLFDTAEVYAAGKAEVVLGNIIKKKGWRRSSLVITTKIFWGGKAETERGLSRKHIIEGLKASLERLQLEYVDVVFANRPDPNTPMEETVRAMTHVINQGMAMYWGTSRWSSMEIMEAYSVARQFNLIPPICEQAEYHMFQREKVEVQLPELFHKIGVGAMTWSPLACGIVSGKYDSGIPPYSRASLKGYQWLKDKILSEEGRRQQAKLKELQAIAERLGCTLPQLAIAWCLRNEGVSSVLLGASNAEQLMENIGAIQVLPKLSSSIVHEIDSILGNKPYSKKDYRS
Sequence of Dual specificity protein phosphatase 6 (Homo sapiens) (Q16828 whole entry, looked up): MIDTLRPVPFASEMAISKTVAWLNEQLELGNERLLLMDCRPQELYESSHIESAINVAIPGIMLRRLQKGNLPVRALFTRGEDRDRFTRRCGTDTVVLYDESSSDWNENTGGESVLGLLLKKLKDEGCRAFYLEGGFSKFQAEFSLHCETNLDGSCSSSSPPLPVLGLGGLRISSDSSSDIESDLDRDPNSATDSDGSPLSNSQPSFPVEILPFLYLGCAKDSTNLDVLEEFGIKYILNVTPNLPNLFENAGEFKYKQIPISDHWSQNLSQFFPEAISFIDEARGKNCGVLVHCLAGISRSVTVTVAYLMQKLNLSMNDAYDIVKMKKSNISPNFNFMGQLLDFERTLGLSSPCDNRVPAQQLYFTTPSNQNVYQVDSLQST
Sequence of Muscarinic acetylcholine receptor M4 (Homo sapiens) (P08173 whole entry, looked up): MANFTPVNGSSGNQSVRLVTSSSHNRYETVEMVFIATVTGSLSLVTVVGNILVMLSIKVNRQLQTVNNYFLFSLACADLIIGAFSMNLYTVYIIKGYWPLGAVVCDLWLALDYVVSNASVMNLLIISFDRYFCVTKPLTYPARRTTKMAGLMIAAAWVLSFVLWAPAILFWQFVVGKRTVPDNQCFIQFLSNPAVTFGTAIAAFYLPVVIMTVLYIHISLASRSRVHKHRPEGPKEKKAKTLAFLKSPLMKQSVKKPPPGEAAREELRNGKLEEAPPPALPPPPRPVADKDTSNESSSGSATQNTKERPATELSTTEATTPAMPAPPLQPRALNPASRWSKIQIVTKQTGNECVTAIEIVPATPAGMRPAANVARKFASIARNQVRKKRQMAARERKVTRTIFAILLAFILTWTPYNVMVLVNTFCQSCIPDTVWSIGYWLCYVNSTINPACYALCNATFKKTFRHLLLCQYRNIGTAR

Consider `CC1(C)Cc2c(sc3ncn4nc(-c5ccco5)nc4c23)CO1`, for which the cell count in experiment [1] came out at 629. Also, the inhibition in [1] is 6.6% (inactive); in experiment [2] it was -31.6% (inactive); in experiment [4], -7.67% (inactive); in [9] it was 16.9% (inactive). The nuclei count in experiment [2] stood at 112%. Also, the z-score was -0.299 in experiment [3] (setting [10]), 0.915 in experiment [3] (setting [11]) and -1.17 in [3] (setting [12]). Moreover, the fluorescence slope in experiment [5] is -0.432 (inactive); in experiment [7], 0.00512 (inactive). In addition, in experiment [6], the NADPH fluorescence slope was -4.1e-05 (inactive). Also, the outcome in experiment [8] was inactive.
With `S=c1[nH]nc(-c2ccco2)n1C1CCCCC1`, the cell count in experiment [1] came to 638. Moreover, the inhibition is -2.9% (inactive) in experiment [1], 6.6% (inactive) in experiment [2], -7.67% (inactive) in experiment [4] and -19.8% (inactive) in experiment [9]. Besides, the nuclei count in [2] came to 143%. The z-score in experiment [3] (setting [10]) was -0.759; in experiment [3] (setting [11]), -0.86; in experiment [3] (setting [12]), -1.13. For the same compound, the results for the fluorescence slope in [5] and in experiment [7] were -0.495 (inactive) and 0.00615 (inactive), respectively. Also, the NADPH fluorescence slope in experiment [6] is -4e-05 (inactive). Moreover, the compound was classed as inactive in experiment [8].
As to `CC(C)c1ccc(O)c(N)c1`, the cell count in [1] was determined as 660. Also, the inhibition in experiment [1] is -20.9% (inactive); in experiment [2] it was -16.4% (inactive); in experiment [4], 22.1% (inactive); in experiment [9], 11.1% (inactive). This compound also had a nuclei count in experiment [2] of 180%. In addition, the z-score in [3] (setting [10]) was 1.39; in experiment [3] (setting [11]) it was -1.5; in experiment [3] (setting [12]) it was 0.0534. Further, the results for the fluorescence slope in experiment [5] and in [7] were -0.527 (inactive) and 0.00607 (inactive), respectively. The NADPH fluorescence slope in experiment [6] is -1.2e-05 (inactive). Also, in experiment [8], the result was inactive.
For `O=C(Nc1ncccc1Cl)c1cccc(F)c1`, the cell count in experiment [1] came to 527. The inhibition was 0.8% (inactive) in [1], 19.5% (inactive) in experiment [2], 3.42% (inactive) in experiment [4] and 34.1% (inactive) in experiment [9]. In [2], this compound registered a nuclei count of 88.6%. Further, the z-score in experiment [3] (setting [10]) was -1.41; in experiment [3] (setting [11]), 0.161; in [3] (setting [12]) it was -0.3. In addition, the figures for the fluorescence slope in experiment [5] and in experiment [7] were -0.419 (inactive) and 0.0047 (inactive), respectively. Moreover, in experiment [6], the NADPH fluorescence slope was 1.2e-05 (inactive). In addition, the compound was classed as inactive in experiment [8].
Take `CCO/C(C)=N/n1c2nc3ccccc3nc2c2c(=O)n(Cc3ccccc3Cl)c(C)nc21`: the cell count in experiment [1] was 649. For the same compound, the inhibition was -3.5% (inactive) in [1], -201% (inactive) in experiment [2], 9.37% (inactive) in [4] and 12.7% (inactive) in [9]. In [2], this compound displayed a nuclei count of 159%. For the same compound, the z-score in experiment [3] (setting [10]) is -0.0584; in experiment [3] (setting [11]) it was -0.543; in experiment [3] (setting [12]), -0.0329. In addition, the fluorescence slope in [5] was -0.455 (inactive); in experiment [7], 0.00359 (inactive). Besides, the NADPH fluorescence slope in [6] is -3.5e-05 (inactive). Moreover, in [8], the outcome was inactive.
For the compound `CCC(=O)Nc1cccc(-c2nnc(SCC(=O)NCc3ccco3)n2C)c1`, the cell count in experiment [1] came out at 615. Besides, the inhibition in [1] was -0.2% (inactive); in experiment [2] it was 47.2% (inactive); in [4], 18.4% (inactive); in experiment [9], -16.4% (inactive). The compound further yielded a nuclei count in [2] of 92.3%. Further, the z-score in experiment [3] (setting [10]) is 1.47; in [3] (setting [11]) it was -0.507; in experiment [3] (setting [12]) it was -1.13. Also, the fluorescence slope in experiment [5] is -0.51 (inactive); in [7], 0.00589 (inactive). In addition, in experiment [6], the NADPH fluorescence slope is -4e-05 (inactive). The compound was called inactive in [8].
As for `CC1(C)CCN(Cc2ccccc2)C1CC#N` (stereo unspecified), the cell count in experiment [1] came to 572. In addition, the inhibition in experiment [1] is -1.7% (inactive); in experiment [2] it was -7.9% (inactive); in experiment [4], 3.97% (inactive); in experiment [9], 34.2% (inactive). In addition, the nuclei count in experiment [2] amounted to 134%. The z-score was -0.215 in experiment [3] (setting [10]), -0.992 in experiment [3] (setting [11]) and 0.527 in experiment [3] (setting [12]). Besides, the figures for the fluorescence slope in experiment [5] and in experiment [7] were -0.353 (inactive) and 0.00545 (inactive), respectively. Also, the NADPH fluorescence slope in experiment [6] was 8.5e-06 (inactive). In [8], the call was inactive.

Source of the values: PubChem BioAssay.
